Experimental data: ChEMBL document CHEMBL3997851, “Design and Synthesis of Mercaptoacetamides as Potent, Selective, and Brain Permeable Histone Deacetylase 6 Inhibitors” (ACS Med Chem Lett, 2017)
Calls of active or inactive are those of the source. No cut-off for these calls is given here.

What was measured:
Liver [1] = assay: Prodrug conversion in mouse liver microsomes assessed as N-[5-(5,6-Dichloro-1H-indol-1-yl)pentyl]-2-mercaptoacetamide formation measured over 60 mins; assay type: ADME, microsome
Procedure, shortened: (§1)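 Disulfide prodrug incubated with pooled human or mouse liver microsomes, with the released free mercaptoacetamide measured over time. Percent released is taken as the measured thiol concentration divided by twice the initial prodrug concentration.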

[2] = Metabolic stability in human liver microsomes assessed as parent compound remaining at 60 mins in presence of NADPH; assay type: ADME, microsome; conditions: read-out: Stability
Procedure, shortened: (§2)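 Incubated in pooled liver microsomes (human or mouse as per line) with NADPH cofactor; all tests run in duplicate.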

[3] = Metabolic stability in mouse liver microsomes assessed as parent compound remaining at 60 mins in presence of NADPH; assay type: ADME, microsome; conditions: read-out: Stability; procedure, shortened: as §2
[4] = Half life in mouse liver microsomes in presence of NADPH; assay type: ADME, microsome; procedure, shortened: as §2
[5] = biological target: T1, Protein deacetylase HDAC6 (Homo sapiens) (UniProt Q9UBN7); assay: Inhibition of HDAC6 in HEK293 cells assessed as induction of tubulin acetylation after 24 hrs by Western blot method; assay type: cell-based
T1 sequence (whole entry): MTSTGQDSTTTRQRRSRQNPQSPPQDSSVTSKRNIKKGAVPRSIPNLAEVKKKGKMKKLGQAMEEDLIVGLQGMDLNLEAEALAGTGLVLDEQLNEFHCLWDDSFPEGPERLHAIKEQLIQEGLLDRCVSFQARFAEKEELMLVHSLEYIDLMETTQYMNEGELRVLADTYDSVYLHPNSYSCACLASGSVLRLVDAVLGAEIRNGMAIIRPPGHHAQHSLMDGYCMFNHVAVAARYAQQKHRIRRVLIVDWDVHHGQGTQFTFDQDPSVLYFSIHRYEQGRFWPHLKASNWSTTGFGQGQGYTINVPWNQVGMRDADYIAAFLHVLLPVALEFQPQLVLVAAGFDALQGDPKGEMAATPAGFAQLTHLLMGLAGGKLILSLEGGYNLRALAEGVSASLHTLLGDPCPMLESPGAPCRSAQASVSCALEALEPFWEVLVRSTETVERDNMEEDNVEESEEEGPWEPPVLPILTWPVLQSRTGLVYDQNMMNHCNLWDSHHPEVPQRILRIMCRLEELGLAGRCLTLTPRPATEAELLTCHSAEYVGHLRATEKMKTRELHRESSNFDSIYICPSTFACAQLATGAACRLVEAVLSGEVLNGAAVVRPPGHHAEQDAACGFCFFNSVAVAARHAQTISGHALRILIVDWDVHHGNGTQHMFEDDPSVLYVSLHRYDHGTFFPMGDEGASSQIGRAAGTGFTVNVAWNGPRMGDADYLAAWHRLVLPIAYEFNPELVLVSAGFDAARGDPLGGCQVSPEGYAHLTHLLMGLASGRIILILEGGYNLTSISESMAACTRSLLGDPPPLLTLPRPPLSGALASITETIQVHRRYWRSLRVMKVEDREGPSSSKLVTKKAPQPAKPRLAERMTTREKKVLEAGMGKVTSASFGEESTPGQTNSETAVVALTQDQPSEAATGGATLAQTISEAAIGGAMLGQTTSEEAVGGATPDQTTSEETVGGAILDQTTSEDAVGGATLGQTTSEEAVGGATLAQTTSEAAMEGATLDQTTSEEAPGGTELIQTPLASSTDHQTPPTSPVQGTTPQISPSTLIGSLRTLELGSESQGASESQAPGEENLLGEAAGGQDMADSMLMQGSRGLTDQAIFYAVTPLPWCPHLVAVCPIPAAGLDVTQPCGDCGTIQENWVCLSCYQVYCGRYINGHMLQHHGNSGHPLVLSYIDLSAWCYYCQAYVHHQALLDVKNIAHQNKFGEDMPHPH
Procedure, shortened: (§3)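 HEK293 cells are treated with compound, and acetylated tubulin and histone H3 are detected by Western blot with GAPDH as loading control. Each blot carries a tubastatin 10 µM positive control and a DMSO or medium negative control.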

[6] = Half life in human liver microsomes in presence of NADPH; assay type: ADME, microsome; procedure, shortened: as §2
Liver [7] = assay: Prodrug conversion in human liver microsomes assessed as N-[5-(5,6-Dichloro-1H-indol-1-yl)pentyl]-2-mercaptoacetamide formation measured over 60 mins; assay type: ADME, microsome; procedure, shortened: as §1
Histone deacetylase 1 [8] = biological target: T2, Histone deacetylase 1 (Homo sapiens, UniProt Q13547); assay: Inhibition of human HDAC1 using RHKKAc as substrate by fluorescence assay
T2 sequence (Q13547 whole entry): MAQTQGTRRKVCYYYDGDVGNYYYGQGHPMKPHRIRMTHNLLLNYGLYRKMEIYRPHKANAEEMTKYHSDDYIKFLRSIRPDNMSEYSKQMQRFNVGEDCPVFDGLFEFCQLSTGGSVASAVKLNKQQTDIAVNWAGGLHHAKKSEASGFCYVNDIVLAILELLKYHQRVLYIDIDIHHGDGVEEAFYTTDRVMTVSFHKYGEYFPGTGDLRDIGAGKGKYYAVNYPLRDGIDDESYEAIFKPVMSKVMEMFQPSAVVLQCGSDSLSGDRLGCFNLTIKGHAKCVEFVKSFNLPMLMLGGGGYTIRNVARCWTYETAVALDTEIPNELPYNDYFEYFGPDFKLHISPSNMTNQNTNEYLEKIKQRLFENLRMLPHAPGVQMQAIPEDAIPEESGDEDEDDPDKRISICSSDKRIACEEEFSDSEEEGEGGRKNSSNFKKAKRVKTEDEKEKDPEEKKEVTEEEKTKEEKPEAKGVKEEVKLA

[9] = biological target: T3, Protein deacetylase HDAC6 (Homo sapiens, UniProt Q9UBN7); assay: Inhibition of human HDAC6 using RHKKAc as substrate by fluorescence assay
T3 sequence (Q9UBN7 whole entry): T1 sequence (whole entry)

Homo sapiens = organism: Homo sapiens; assay: Selectivity ratio of IC50 for human HDAC1 to IC50 for human HDAC6
Procedure, shortened: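 HDAC1 and HDAC6 IC50s are each the mean of two experiments.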

Histone deacetylase 1 [10] = biological target: T2, Histone deacetylase 1; assay: Inhibition of HDAC1 in HEK293 cells assessed as increase in histone H3 acetylation at 5 uM after 24 hrs by Western blot method; assay type: cell-based; procedure, shortened: as §3
Liver [11] = assay: Prodrug conversion in mouse liver microsomes assessed as N-[4-[(5,7-Dichloroquinolin-8-yl)amino]butyl]-2-mercaptoacetamide formation measured over 60 mins; assay type: ADME, microsome; conditions: 1 h; procedure, shortened: as §1
Liver [12] = assay: Prodrug conversion in human liver microsomes assessed as N-[4-[(5,7-Dichloroquinolin-8-yl)amino]butyl]-2-mercaptoacetamide formation measured over 60 mins; assay type: ADME, microsome; conditions: 1 h; procedure, shortened: as §1
Mus musculus = assay: In vivo inhibition of HDAC6 in C57Bl/6J mouse assessed as increase in tubulin acetylation in cerebral cortex at 20 mg/kg, ip first dose administered in evening followed by second dose in next day morning measured 6 hrs post last dose by Western blot method relative to vehicle-treated control; assay type: functional; set-up: scale not given: the % may be the effect or the level left
Procedure, shortened: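 Mice (n=3) are dosed 20 mg/kg IP at 18:00, then dosed again at 20 mg/kg at 10:00 the next morning, and killed 6 h later. Cortex is taken for Western blot of acetyl-tubulin with GAPDH as loading control. Densitometric acetyl-tubulin/GAPDH ratio is expressed as % of vehicle-treated mice; significance is set at p<0.05.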

Drug metabolism (Liver [1])	remaining at 1 h [2]	remaining at 1 h [3]	half-life [4]	inhibition [5]	half-life [6]	Drug metabolism (Liver [7])	IC50 (Histone deacetylase 1 [8])	IC50 [9]	Ratio IC50 (Homo sapiens)	inhibition (Histone deacetylase 1 [10])	Drug metabolism (Liver [11])	Drug metabolism (Liver [12])	Structure (SMILES)	Activity (Mus musculus)
Metabolite_Detected	< 1%	< 1%	< 1 min	Dose-dependent effect	< 1 min	Metabolite_Detected							CC(C)C(=O)SCC(=O)NCCCCCn1ccc2cc(Cl)c(Cl)cc21	
	32.1%	39.6%	51 min		42.5 min		6570 nM	14.8 nM	444				O=C(CS)NCCCCCNc1c(Cl)cc(Cl)c2cccnc12	
								534 nM					O=C(CS)NCC(S)CCCn1ccc2cc(Cl)c(Cl)cc21 (stereo unspecified)	
	25.3%	29.5%	41.3 min	Dose-dependent effect	35.2 min		7490 nM	11.4 nM	657				O=C(CS)NCCCCCn1ccc2cc(Cl)c(Cl)cc21	
	33.3%	44.3%	70 min		48.8 min		28700 nM	1570 nM	18				CC(C)c1cn(CCCCCCNC(=O)CS)c2cc(Cl)c(Cl)cc12	

The remaining lines, values behind:

Structure (SMILES)	Drug metabolism (Liver [1])	remaining at 1 h [2]	remaining at 1 h [3]	half-life [4]	inhibition [5]	half-life [6]	Drug metabolism (Liver [7])	IC50 (Histone deacetylase 1 [8])	IC50 [9]	Ratio IC50 (Homo sapiens)	inhibition (Histone deacetylase 1 [10])	Drug metabolism (Liver [11])	Drug metabolism (Liver [12])	Activity (Mus musculus)
O=C(CSSCC(=O)NCCCCNc1c(Cl)cc(Cl)c2cccnc12)NCCCCNc1c(Cl)cc(Cl)c2cccnc12		8.5%	18.2%	25.9 min	Dose-dependent effect	20.7 min					Active	Metabolite_Detected	Metabolite_Detected	30%
O=C(CSSCC(=O)NCCCCCn1ccc2cc(Cl)c(Cl)cc21)NCCCCCn1ccc2cc(Cl)c(Cl)cc21	Metabolite_Detected	40.5%	18.2%	24.8 min	Dose-dependent effect	49.5 min	Metabolite_Detected				Active			40%
O=C(CS)NCCCCNc1c(Cl)cc(Cl)c2cccnc12		22.3%	61.7%	91.2 min		32.2 min		6880 nM	2.79 nM					
O=C(CS)NCCCCCCn1ccc2cc(F)c(Cl)cc21								29300 nM	65.1 nM	450				
O=C(CS)NCCCCCOc1c(Cl)cc(Cl)c2cccnc12								> 30000 nM	33.3 nM	> 901				
O=C(CS)NCCCCCCn1ccc2cc(Cl)c(Cl)cc21								> 30000 nM	63.9 nM	> 470				
O=C(CS)NCCCCCCn1cc(Cl)c2cc(Cl)c(Cl)cc21								> 30000 nM	241 nM	> 124				
